Measurements reported in ChEMBL document CHEMBL3421570, “Combinatorial Libraries As a Tool for the Discovery of Novel, Broad-Spectrum Antibacterial Agents Targeting the ESKAPE Pathogens” (J Med Chem, 2015).
pIC50: −log10 of the molar value. In brackets after ≈: the same amount, converted by molar mass. Activity calls are given as the source filed them. The calls are words filed in the database; no cut-off is given here.

Experiments:
[1] = Selectivity index, ratio of IC50 for human A549 cells to MIC for Enterococcus faecium
[2] = Cytotoxicity against human A549 cells assessed as cell viability recovery at 225 uM after 48 hrs by MTT assay; format: cell-based; details: read-out: Activity
How it was run: (§1)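 A549 cells grown in F-12K with L-glutamine, 10% FBS, 1% penicillin-streptomycin, seeded at 1.0 × 10^5 ml−1, allowed to adhere 24 h (37°C, 5% CO2), then exposed to compound in 45% w/v (2-hydroxypropyl)-β-cyclodextrin vehicle for 48 h. MTT 4 h, formazan solubilized in DMSO, absorbance 540 nm. Percent recovery versus vehicle-only; IC50 derived; at least three independent experiments.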

Staphylococcus aureus [3] = experiment: Effect on bacterial density of methicillin-resistant Staphylococcus aureus at MIC measured over 2 hrs period by time kill assay; format: functional, organism-based
Klebsiella pneumoniae [4] = experiment: Ratio of MIC for Klebsiella pneumoniae measured after 8 cycle passage to MIC for wild type Klebsiella pneumoniae; format: functional
Klebsiella pneumoniae [5] = experiment: Antimicrobial activity against Klebsiella pneumoniae assessed as inhibition of microbial growth after 24 hrs; format: functional
How it was run: (§2)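 Broth microdilution against multidrug-resistant clinical ESKAPE isolates. Overnight cultures (TSB for Gram-positives, LB for Gram-negatives) diluted 1:1000 in fresh medium, compound in DMF (≤2.0% DMF) added at decreasing concentrations, 37°C.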

Enterococcus faecium [6] = experiment: Bactericidal activity against Enterococcus faecium after 24 hrs; format: functional
[7] = Selectivity index, ratio of IC50 for human A549 cells to MIC for Acinetobacter baumannii
[8] = Selectivity index, ratio of IC50 for human A549 cells to MIC for Enterobacter cloacae
Staphylococcus aureus [9] = experiment: Ratio of MIC for Staphylococcus aureus measured after 8 cycle passage to MIC for wild type Staphylococcus aureus; format: functional
Acinetobacter baumannii [10] = experiment: Antimicrobial activity against Acinetobacter baumannii assessed as inhibition of microbial growth after 24 hrs; format: functional; how it was run: as §2
Staphylococcus aureus [11] = experiment: Antimicrobial activity against Staphylococcus aureus USA300 strain FPR3757 infected in mouse model of lethal peritonitis assessed as mouse survival at 2 uM, im dosed 1 hr post infection and measured after 5 days post infection; format: functional, organism-based
How it was run: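 Mice, six per group, infected i.p. with 1 × 10^8 CFU ml−1 S. aureus USA300 FPR3757 in PBS with 5% mucin. Compound given i.m. at 2 μM 1 h later; vehicle 45% w/v (2-hydroxypropyl)-β-cyclodextrin in water i.v.; vancomycin i.v. as control. Monitored twice daily for 5 days, pre-moribund animals euthanized. Survival compared by log-rank test.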

Enterococcus faecium [12] = experiment: Antimicrobial activity against Enterococcus faecium assessed as inhibition of microbial growth after 24 hrs; format: functional; how it was run: as §2
Staphylococcus aureus [13] = experiment: Antimicrobial activity against Staphylococcus aureus assessed as inhibition of microbial growth after 24 hrs; format: functional; how it was run: as §2
Enterobacter cloacae [14] = experiment: Induction of spontaneous mutation in Enterobacter cloacae at 2 to 10 MIC; format: functional, organism-based
Enterobacter cloacae [15] = experiment: Antibiofilm activity against Enterobacter cloacae incubated for 24 hrs followed by biofilm resuspension in PBS and measured after 24 hrs; format: functional
How it was run: (§3)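 Biofilms grown 24 h in 96-well plates from overnight cultures standardized to OD600 0.5 in fresh medium (human serum only for S. aureus; TSB for Gram-positives, LB for Gram-negatives). Medium then replaced with fresh medium containing a concentration range above and below MIC, 37°C overnight. After 24 h biofilm resuspended in PBS, serially diluted, plated in duplicate, CFU counted after 24 h at 37°C. Activity relative to untreated; three technical replicates; MBEC50 reported.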

Enterococcus faecium [16] = experiment: Induction of spontaneous mutation in Enterococcus faecium at 2 to 10 MIC; format: functional, organism-based
Enterobacter cloacae [17] = experiment: Antimicrobial activity against Enterobacter cloacae assessed as inhibition of microbial growth after 24 hrs; format: functional; how it was run: as §2
[18] = Selectivity index, ratio of IC50 for human A549 cells to MIC for Pseudomonas aeruginosa
Staphylococcus aureus [19] = experiment: Induction of spontaneous mutation in Staphylococcus aureus at 2 to 10 MIC; format: functional, organism-based
A549 = experiment: Cytotoxicity against human A549 cells after 48 hrs by MTT assay; format: cell-based; details: A549, 48 h; how it was run: as §1
Enterobacter cloacae [20] = experiment: Antimicrobial activity against Enterobacter cloacae assessed as inhibition of microbial growth at 45 uM after 24 hrs; format: functional, organism-based
How it was run: (§4)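 Broth microdilution single-concentration read: overnight cultures diluted 1:1000, compound in DMF (≤2.0%) added, 37°C for 24 h, growth inhibition scored visually by lack of turbidity; triplicate. Gram-positives grown in TSB, Gram-negatives in LB.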

Enterococcus faecium [21] = experiment: Antibiofilm activity against Enterococcus faecium incubated for 24 hrs followed by biofilm resuspension in PBS and measured after 24 hrs; format: functional; how it was run: as §3
Staphylococcus aureus [22] = experiment: Bactericidal activity against methicillin-resistant Staphylococcus aureus assessed as cell survival recovery at MIC measured after drug wash out after 120 mins by time kill assay; format: functional
How it was run: (§5)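 MRSA from stationary phase was regrown 3 h in TSB and seeded at OD600 0.5. […] After 120 min, cells were centrifuged and washed, serially diluted and plated for CFU. Percent recovery is relative to no-drug controls.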

Pseudomonas aeruginosa [23] = experiment: Antimicrobial activity against Pseudomonas aeruginosa assessed as inhibition of microbial growth after 24 hrs; format: functional; how it was run: as §2
Klebsiella pneumoniae [24] = experiment: Antimicrobial activity against Klebsiella pneumoniae assessed as inhibition of microbial growth at 45 uM after 24 hrs; format: functional, organism-based; how it was run: as §4
[25] = Selectivity index, ratio of IC50 for human A549 cells to MIC for Klebsiella pneumoniae
[26] = Induction of hemolysis in human RBC at 10 uM incubated for 15 mins; format: cell-based, Erythrocyte; details: red blood cells, read-out: Activity
How it was run: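 Human RBCs from whole blood, resuspended 20% v/v in HA buffer (NaCl, CaCl2), compound 10 μM, 15 min at 37°C. Centrifuged 5,500 g for 1 min, supernatant OD543 read. Percent hemolysis against DMF vehicle (0%) and 1.0% Triton X-100 (100%); triplicate.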

Acinetobacter baumannii [27] = experiment: Antimicrobial activity against Acinetobacter baumannii assessed as inhibition of microbial growth at 45 uM after 24 hrs; format: functional, organism-based; how it was run: as §4
Klebsiella pneumoniae [28] = experiment: Antibiofilm activity against Klebsiella pneumoniae incubated for 24 hrs followed by biofilm resuspension in PBS and measured after 24 hrs; format: functional; how it was run: as §3
[29] = Selectivity index, ratio of IC50 for human A549 cells to MIC for Staphylococcus aureus
Acinetobacter baumannii [30] = experiment: Ratio of MIC for Acinetobacter baumannii measured after 8 cycle passage to MIC for wild type Acinetobacter baumannii; format: functional
Enterobacter cloacae [31] = experiment: Bactericidal activity against Enterobacter cloacae after 24 hrs; format: functional
Acinetobacter baumannii [32] = experiment: Antibiofilm activity against Acinetobacter baumannii incubated for 24 hrs followed by biofilm resuspension in PBS and measured after 24 hrs; format: functional; how it was run: as §3
Pseudomonas aeruginosa [33] = experiment: Induction of spontaneous mutation in Pseudomonas aeruginosa at 2 to 10 MIC; format: functional, organism-based; details: 2 to 10 x MIC
Pseudomonas aeruginosa [34] = experiment: Antimicrobial activity against Pseudomonas aeruginosa assessed as inhibition of microbial growth at 45 uM after 24 hrs; format: functional, organism-based; how it was run: as §4
Klebsiella pneumoniae [35] = experiment: Antimicrobial activity against Klebsiella pneumoniae isolate 1441 assessed as inhibition of microbial growth in presence of 100 uM efflux pump inhibitor reserpine after 24 hrs; format: functional, organism-based
Klebsiella pneumoniae [36] = experiment: Induction of spontaneous mutation in Klebsiella pneumoniae at 2 to 10 MIC; format: functional, organism-based
[37] = Cytotoxicity against human A549 cells assessed as cell viability recovery up to 100 uM after 48 hrs by MTT assay; format: cell-based; details: read-out: Activity; how it was run: as §1
Pseudomonas aeruginosa [38] = experiment: Antibiofilm activity against Pseudomonas aeruginosa incubated for 24 hrs followed by biofilm resuspension in PBS and measured after 24 hrs; format: functional; how it was run: as §3
Klebsiella pneumoniae [39] = experiment: Bactericidal activity against Klebsiella pneumoniae after 24 hrs; format: functional
Pseudomonas aeruginosa [40] = experiment: Bactericidal activity against Pseudomonas aeruginosa after 24 hrs; format: functional
Staphylococcus aureus [41] = experiment: Bactericidal activity against methicillin-resistant Staphylococcus aureus at MIC measured after drug wash out after 120 mins by time kill assay; format: functional; how it was run: as §5
Enterococcus faecium [42] = experiment: Antimicrobial activity against Enterococcus faecium assessed as inhibition of microbial growth at 45 uM after 24 hrs; format: functional, organism-based; how it was run: as §4
Enterobacter cloacae [43] = experiment: Ratio of MIC for Enterobacter cloacae measured after 8 cycle passage to MIC for wild type Enterobacter cloacae; format: functional
Staphylococcus aureus [44] = experiment: Bactericidal activity against Staphylococcus aureus after 24 hrs; format: functional
Staphylococcus aureus [45] = experiment: Antibiofilm activity against Staphylococcus aureus incubated for 24 hrs followed by biofilm resuspension in PBS and measured after 24 hrs; format: functional; how it was run: as §3
Acinetobacter baumannii [46] = experiment: Bactericidal activity against Acinetobacter baumannii after 24 hrs; format: functional
Acinetobacter baumannii [47] = experiment: Induction of spontaneous mutation in Acinetobacter baumannii at 2 to 10 MIC; format: functional, organism-based
Staphylococcus aureus [48] = experiment: Antimicrobial activity against Staphylococcus aureus assessed as inhibition of microbial growth at 45 uM after 24 hrs; format: functional, organism-based; how it was run: as §4

Compound: CCCCCCCN1C(=N)N(CCCC[C@H]2CNC(=N)N2CCCCC2CCCCC2)C[C@@H]1CC1CCCCC1
- Selectivity Index [1]: >139
- viability at 48 h, 225 µM [2]: > 50%
- Activity (Staphylococcus aureus [3]): inactive
- Ratio (Klebsiella pneumoniae [4]): <=8
- MIC (Klebsiella pneumoniae [5]): 1.6 µM
- MBC90 (Enterococcus faecium [6]): 2.9 µM (≈ 1.62 µg/mL)
- Selectivity Index [7]: >139
- Selectivity Index [8]: >139
- Ratio (Staphylococcus aureus [9]): 16
- MIC (Acinetobacter baumannii [10]): 1.6 µM
- Activity (Staphylococcus aureus [11]): Active
- MIC (Enterococcus faecium [12]): 1.6 µM
- MIC (Staphylococcus aureus [13]): 1.6 µM
- Activity (Enterobacter cloacae [14]): inactive
- MBEC50 (Enterobacter cloacae [15]): 13 µM
- Activity (Enterococcus faecium [16]): inactive
- MIC (Enterobacter cloacae [17]): 1.6 µM
- Selectivity Index [18]: >139
- Activity (Staphylococcus aureus [19]): inactive
- pIC50 (A549): < 3.65
- growth inhibition (GI) (Enterobacter cloacae [20]): Active
- MBEC50 (Enterococcus faecium [21]): 28 µM
- Survival (Staphylococcus aureus [22]): 0.2%
- MIC (Pseudomonas aeruginosa [23]): 1.6 µM
- growth inhibition (GI) (Klebsiella pneumoniae [24]): Active
- Selectivity Index [25]: >139
- hemolysis at 0.25 h, 10 µM [26]: 0.34%
- growth inhibition (GI) (Acinetobacter baumannii [27]): Active
- MBEC50 (Klebsiella pneumoniae [28]): 6.3 µM
- Selectivity Index [29]: >139
- Ratio (Acinetobacter baumannii [30]): <=8
- MBC90 (Enterobacter cloacae [31]): 9.6 µM (≈ 5.35 µg/mL)
- MBEC50 (Acinetobacter baumannii [32]): 14 µM
- Activity (Pseudomonas aeruginosa [33]): inactive
- growth inhibition (GI) (Pseudomonas aeruginosa [34]): Active
- growth inhibition (GI) (Klebsiella pneumoniae [35]): Active
- Activity (Klebsiella pneumoniae [36]): inactive
- viability at 48 h [37]: > 65%
- MBEC50 (Pseudomonas aeruginosa [38]): 34 µM
- MBC90 (Klebsiella pneumoniae [39]): 4.5 µM (≈ 2.51 µg/mL)
- MBC90 (Pseudomonas aeruginosa [40]): 4 µM (≈ 2.23 µg/mL)
- fold change (FC) (Staphylococcus aureus [41]): 2.5
- growth inhibition (GI) (Enterococcus faecium [42]): Active
- Ratio (Enterobacter cloacae [43]): <=8
- MBC90 (Staphylococcus aureus [44]): 3.9 µM (≈ 2.17 µg/mL)
- MBEC50 (Staphylococcus aureus [45]): 7.6 µM
- MBC90 (Acinetobacter baumannii [46]): 2.8 µM (≈ 1.56 µg/mL)
- Activity (Acinetobacter baumannii [47]): inactive
- growth inhibition (GI) (Staphylococcus aureus [48]): Active
